Assays:
[1] = system: Nucleic Acid; assay: Binding affinity to 5'-TTGCAGAACAGCAA-3' sequence of DNA assessed as change in melting temperature by spectrophotometry; assay type: nucleic-acid assay
[2] = system: LNCaP; assay: Inhibition of dihydrotestosterone-induced prostate specific antigen expression in human LNCAP cells at 5 uM by quantitative RT-PCR analysis; assay type: functional
Procedure, shortened: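 LNCaP cells were induced with 1 nM DHT and PSA mRNA measured by quantitative real-time RT-PCR. Oxime-linked polyamides were given at 5, 1 and 0.1 μM, and unconjugated controls at 5 μM, with DMSO ≤0.1%. Expression was normalized to untreated DHT-induced cells; uninduced and DMSO controls were included.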

[3] = system: Nucleic Acid; assay: Binding affinity to 14mer DNA assessed as change in melting temperature by spectrophotometry; assay type: nucleic-acid assay
Procedure, shortened: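 Thermal melting of 14-mer oligonucleotide duplexes (HRE or ARE sequence) with and without polyamide, read by UV spectrophotometry in 1 cm quartz cuvettes with a thermostatted holder. Buffer was 10 mM sodium cacodylate, 10 mM KCl, 10 mM MgCl2, 5 mM CaCl2, pH 7.0. ΔTm is taken relative to the free duplex.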

[4] = system: Nucleic Acid; assay: Binding affinity to 5'-GTGCATACGTGGGC-3' sequence of DNA assessed as change in melting temperature by spectrophotometry; assay type: nucleic-acid assay
[5] = system: LNCaP; assay: Cytotoxicity against human LNCAP cells assessed as cell viability at 0.01 to 30 uM after 48 hrs by WST1 assay; assay type: functional
Procedure, shortened: (§1)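 LNCaP cells were seeded at 10-15 × 10^2 per well and allowed to settle 48 h before polyamide was added as 2× media solutions (DMSO <0.1%). After 48 h exposure, media was replaced and cells recovered 24 h. WST-1 was added for 30 min and A450 read. Wells were corrected for media-only background and normalized to untreated controls.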

[6] = system: LNCaP; assay: Cytotoxicity against human LNCAP cells after 48 hrs by WST1 assay; assay type: functional, cell-based; procedure, shortened: as §1

| Compound | ΔTm [3] [°C] | also measured |
| --- | --- | --- |
| Cn1cc(NC(=O)c2cc(NC(=O)c3cc(NC(=O)c4nc(NC(=O)[C@H](N)CCNC(=O)c5cc(NC(=O)c6cc(NC(=O)c7cc(NC(=O)c8nccn8C)cn7C)cn6C)cn5C)cn4C)cn3C)cn2C)cc1C(=O)NCCCON |  | ΔTm [1]: 11.2 °C; inhibition at 5 µM [2]: 50% |
| Cn1cc(NC(=O)c2cc(NC(=O)c3cc(NC(=O)c4nc(NC(=O)[C@H](N)CCNC(=O)c5cc(NC(=O)c6cc(NC(=O)c7cc(NC(=O)c8nccn8C)cn7C)cn6C)cn5C)cn4C)cn3C)cn2C)cc1C(=O)NCCCN |  | ΔTm [1]: 16.2 °C |
| CN(C)CCCNC(=O)CCNC(=O)c1cc(NC(=O)c2cc(NC(=O)c3cc(NC(=O)c4nc(NC(=O)[C@H](N)CCNC(=O)c5nc(NC(=O)c6cc(NC(=O)c7nc(NC(=O)c8nccn8C)cn7C)cn6C)cn5C)cn4C)cn3C)cn2C)cn1C |  | ΔTm [4]: 1.6 °C |
| Cn1cc(NC(=O)c2cc(NC(=O)c3cc(NC(=O)c4nc(NC(=O)[C@H](N)CCNC(=O)c5nc(NC(=O)c6cc(NC(=O)c7nc(NC(=O)c8nccn8C)cn7C)cn6C)cn5C)cn4C)cn3C)cn2C)cc1C(=O)NCCCCCCCNC(=O)c1cccc(C(=O)O)c1 | 0.7 |  |
| Cn1cc(NC(=O)c2cc(NC(=O)c3cc(NC(=O)c4nc(NC(=O)[C@H](N)CCNC(=O)c5nc(NC(=O)c6cc(NC(=O)c7nc(NC(=O)c8nccn8C)cn7C)cn6C)cn5C)cn4C)cn3C)cn2C)cc1C(=O)NCCCN | 4.1 |  |
| CN(C)CCCNC(=O)CCNC(=O)c1cc(NC(=O)c2cc(NC(=O)c3nc(NC(=O)c4cc(NC(=O)[C@H](N)CCNC(=O)c5nc(NC(=O)c6cc(NC(=O)c7cc(NC(=O)c8nccn8C)cn7C)cn6C)cn5C)cn4C)cn3C)cn2C)cn1C | 3.6 |  |
| Cn1cc(NC(=O)c2cc(NC(=O)c3nc(NC(=O)c4cc(NC(=O)[C@H](N)CCNC(=O)c5nc(NC(=O)c6cc(NC(=O)c7cc(NC(=O)c8nccn8C)cn7C)cn6C)cn5C)cn4C)cn3C)cn2C)cc1C(=O)NCCCNC(=O)c1cccc(C(=O)O)c1 | 1.5 | Activity [5]: <50% |
| Cn1cc(NC(=O)c2cc(NC(=O)c3nc(NC(=O)c4cc(NC(=O)[C@H](N)CCNC(=O)c5nc(NC(=O)c6cc(NC(=O)c7cc(NC(=O)c8nccn8C)cn7C)cn6C)cn5C)cn4C)cn3C)cn2C)cc1C(=O)NCCCCCCCNC(=O)c1cccc(C(=O)O)c1 | 2.6 | Activity [5]: <50% |
| Cn1cc(NC(=O)c2cc(NC(=O)c3nc(NC(=O)c4cc(NC(=O)[C@H](N)CCNC(=O)c5nc(NC(=O)c6cc(NC(=O)c7cc(NC(=O)c8nccn8C)cn7C)cn6C)cn5C)cn4C)cn3C)cn2C)cc1C(=O)NCCCN | 5.3 |  |
| Cn1cc(NC(=O)c2cc(NC(=O)c3nc(NC(=O)c4cc(NC(=O)[C@H](N)CCNC(=O)c5nc(NC(=O)c6cc(NC(=O)c7cc(NC(=O)c8sccc8Cl)cn7C)cn6C)cn5C)cn4C)cn3C)cn2C)cc1C(=O)NCCCCCCCNC(=O)c1cccc(C(=O)O)c1 |  | ΔTm [4]: 9 °C |
| Cn1cc(NC(=O)c2cc(NC(=O)c3cc(NC(=O)c4nc(NC(=O)[C@H](N)CCNC(=O)c5cc(NC(=O)c6cc(NC(=O)c7cc(NC(=O)c8nccn8C)cn7C)cn6C)cn5C)cn4C)cn3C)cn2C)cc1C(=O)NCCCCCCCNC(=O)c1cccc(C(=O)O)c1 |  | IC50 [6]: > 30 µM; ΔTm [1]: 10.4 °C; Activity [5]: <50% |

The next lines start with results.

| ΔTm [3] [°C] | Compound | also measured |
| --- | --- | --- |
| 6.4 | CN(CCCN)CCCNC(=O)c1cc(NC(=O)c2cc(NC(=O)c3nc(NC(=O)c4cc(NC(=O)[C@H](N)CCNC(=O)c5nc(NC(=O)c6cc(NC(=O)c7cc(NC(=O)c8nccn8C)cn7C)cn6C)cn5C)cn4C)cn3C)cn2C)cn1C |  |
| 0.5 | Cn1cc(NC(=O)c2cc(NC(=O)c3cc(NC(=O)c4nc(NC(=O)[C@H](N)CCNC(=O)c5nc(NC(=O)c6cc(NC(=O)c7nc(NC(=O)c8nccn8C)cn7C)cn6C)cn5C)cn4C)cn3C)cn2C)cc1C(=O)NCCCNC(=O)c1cccc(C(=O)O)c1 |  |
| 0.1 | Cn1cc(NC(=O)c2cc(NC(=O)c3cc(NC(=O)c4nc(NC(=O)[C@H](N)CCNC(=O)c5nc(NC(=O)c6cc(NC(=O)c7nc(NC(=O)c8nccn8C)cn7C)cn6C)cn5C)cn4C)cn3C)cn2C)cc1C(=O)NCCCON |  |
| 2.1 | Cn1cc(NC(=O)c2cc(NC(=O)c3cc(NC(=O)c4nc(NC(=O)[C@H](N)CCNC(=O)c5nc(NC(=O)c6cc(NC(=O)c7nc(NC(=O)c8nccn8C)cn7C)cn6C)cn5C)cn4C)cn3C)cn2C)cc1C(=O)NCCCCCCCN |  |
| 4 | CN(CCCNC(=O)c1cccc(C(=O)O)c1)CCCNC(=O)c1cc(NC(=O)c2cc(NC(=O)c3nc(NC(=O)c4cc(NC(=O)[C@H](N)CCNC(=O)c5nc(NC(=O)c6cc(NC(=O)c7cc(NC(=O)c8nccn8C)cn7C)cn6C)cn5C)cn4C)cn3C)cn2C)cn1C | Activity [5]: <50% |

— ChEMBL document CHEMBL1155270, “Modifications at the C-terminus to improve pyrrole-imidazole polyamide activity in cell culture” (J Med Chem, 2009)
